Data on one molecule can be found in ChEMBL document CHEMBL4825692, “Benzofuranyl-2-imidazoles as imidazoline I2 receptor ligands for Alzheimer's disease” (Eur J Med Chem, 2021).

Data set [1] can be described thus: Acute toxicity in albino mouse assessed as effect on body weight at 100 mg/kg, ip. Conditions: in vivo. The data set is classed as organism-based.
A short description of data set [2]: Solubility of the compound in 99 % PBS buffer solution. The data set is classed as physicochemical.
A short description of data set [3]: Solubility of compound at pH 1.13. The data set is classed as physicochemical. Conditions: buffer. Summed up:
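Solubility was measured at pH 1.13, 4.61 and 6.97, simulating gastric and intestinal fluids, and classed by European Pharmacopoeia terms.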

Data set [4] can be described thus: Microsomal stability in human liver microsomes assessed as parent compound remaining after 60 mins. The format is ADME, Microsome. Conditions: read-out: Stabilty. Summed up: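 Human and mouse microsomes, incubation for 60 min, with percentage of parent compound remaining reported.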
The target of a further data set is T1, Cytochrome P450 1A2 (Homo sapiens, UniProt P05177).
T1 sequence (P05177 whole entry): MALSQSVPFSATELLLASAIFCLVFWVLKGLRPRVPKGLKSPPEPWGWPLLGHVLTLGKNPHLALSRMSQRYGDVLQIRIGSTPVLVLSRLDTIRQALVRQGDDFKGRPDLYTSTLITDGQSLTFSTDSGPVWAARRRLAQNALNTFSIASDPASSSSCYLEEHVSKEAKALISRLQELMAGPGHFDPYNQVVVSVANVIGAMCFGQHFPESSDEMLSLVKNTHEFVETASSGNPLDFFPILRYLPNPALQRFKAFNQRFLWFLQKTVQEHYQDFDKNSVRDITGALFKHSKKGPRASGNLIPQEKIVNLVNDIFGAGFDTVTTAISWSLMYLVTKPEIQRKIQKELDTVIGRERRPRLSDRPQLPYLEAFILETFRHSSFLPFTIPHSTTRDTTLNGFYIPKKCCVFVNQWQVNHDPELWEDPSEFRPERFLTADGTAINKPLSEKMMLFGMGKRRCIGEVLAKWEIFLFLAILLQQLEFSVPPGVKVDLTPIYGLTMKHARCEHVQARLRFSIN
As to the kind of experiment: Inhibition of CYP1A2 (unknown origin) at 10 uM. The data set is classed as ADME. In a few lines: (§1)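 Recombinant human CYP1A2, CYP2C9, CYP2C19, CYP2D6 and CYP3A4 (7-BFC or DBF as probe) were tested with probe substances and fluorescent detection, with test compound at 10 μM.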

A further data set has as its target Cytochrome P450 2C9 (Homo sapiens, UniProt P11712). Nature of the data set: Inhibition of CYP2C9 (unknown origin) at 10 uM. The data set is classed as ADME. Summed up: as §1
The next data set deals with Cytochrome P450 2C19 (Homo sapiens, UniProt P33261). As to the kind of experiment: Inhibition of CYP2C19 (unknown origin) at 10 uM. The data set is classed as ADME. Summed up: as §1
Sequence of Cytochrome P450 2C19 (P33261 whole entry): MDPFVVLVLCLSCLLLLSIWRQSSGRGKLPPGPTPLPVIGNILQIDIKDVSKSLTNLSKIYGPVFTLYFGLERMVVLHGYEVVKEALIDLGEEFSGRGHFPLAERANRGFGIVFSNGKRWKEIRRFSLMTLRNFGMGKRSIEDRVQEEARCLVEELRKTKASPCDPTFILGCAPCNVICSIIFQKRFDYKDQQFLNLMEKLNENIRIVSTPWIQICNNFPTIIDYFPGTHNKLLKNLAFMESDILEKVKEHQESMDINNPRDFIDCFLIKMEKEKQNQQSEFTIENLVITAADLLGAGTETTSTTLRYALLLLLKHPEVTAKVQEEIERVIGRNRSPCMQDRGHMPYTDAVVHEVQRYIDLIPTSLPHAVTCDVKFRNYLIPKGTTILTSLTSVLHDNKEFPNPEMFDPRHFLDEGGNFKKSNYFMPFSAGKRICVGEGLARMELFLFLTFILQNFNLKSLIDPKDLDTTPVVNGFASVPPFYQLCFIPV
A further data set concerns the target Cytochrome P450 3A4 (Homo sapiens, UniProt P08684). Nature of the data set: Inhibition of CYP3A4 (unknown origin) using as 7-BFC as substrate at 10 uM. The data set is classed as ADME. In a few lines:
as §1

Data set [5] can be described thus: Plasma protein binding in human assessed as unbound fraction. The format is ADME, cell-free.
A short description of data set [6]: Plasma protein binding in mouse assessed as unbound fraction. The data set is classed as ADME, cell-free.
Another data set has as its target hERG (KCNH2) (Homo sapiens, UniProt Q12809). Nature of the data set: Inhibition of human ERG at 10 uM.
The next data set has as its system LN-229. Nature of the data set: Cytotoxicity against human LN-229 cells at 100 uM by real time IncuCyte proliferation assay. The data set is classed as cell-based. Conditions: ln-229, 100 µM. In a few lines:
(§2)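 Adherent lines (LN-229, Capan-1, HCT-116, NCI-H460) seeded at 500–1500 cells/well and treated after overnight attachment. Suspension lines (HL-60, K-562, Z-138, DND-41) seeded at 2500–5500 cells/well directly with compound. Highest concentration 100 μM; proliferation tracked by real-time IncuCyte imaging over 72 h at 37 °C.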

In the next data set the test system is CAPAN-1. As to the kind of experiment: Cytotoxicity against human CAPAN-1 cells at 100 uM by real time IncuCyte proliferation assay. The data set is classed as cell-based. Conditions: capan-1, 100 µM. Summed up:
as §2

A further data set concerns NCI-H460. Nature of the data set: Cytotoxicity against human NCI-H460 cells at 100 uM by real time IncuCyte proliferation assay. The format is cell-based. Conditions: nci-h460, 100 µM. In a few lines: as §2
In another data set the test system is HL-60. As to the kind of experiment: Cytotoxicity against human HL-60 cells at 100 uM by real time IncuCyte proliferation assay. Conditions: hl-60, 100 µM. The data set is classed as cell-based. Summed up:
as §2

A further data set has as its system K562. Nature of the data set: Cytotoxicity against human K562 cells at 100 uM by real time IncuCyte proliferation assay. The data set is classed as cell-based. Conditions: k562, 100 µM. In a few lines:
as §2

Data set [7] is described as follows: Tmax in CD-1 mouse at 10 mg/kg, po measured after 24 hrs by HPLC/UV-VS analysis. Conditions: in vivo. The data set is classed as ADME, organism-based. Summed up:
(§3)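 Male CD1 mice (40–50 g, n = 3–4 per group) received a single 10 mg/kg dose. Plasma was taken at 15, 30, 45 and 60 min and 2, 3, 4, 5, 8 and 24 h. Drug was measured by HPLC-UV at 290 nm against a calibration of 0,025-5 μg/mL. Non-compartmental analysis used the mean curve: t1/2β = ln2/β from least-squares terminal slope; Tmax read directly.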

Data set [8] is described as follows: Terminal half life in CD-1 mouse at 10 mg/kg, po measured after 24 hrs by HPLC/UV-VS analysis. The format is ADME, organism-based. Conditions: in vivo, read-out: beta t1/2 (converted). Summed up: as §3
In another data set the test system is Mus musculus. Nature of the data set: Antialzheimer activity in 5xFAD transgenic Alzheimer disease mouse model assessed as increase in SOD1 expression at 1 mg/kg/day by Western blot analysis.
Data set [9] can be described thus: Displacement of [3H]2-BFI from imidazoline I2 receptor low affinity site in Swiss mouse brain cerebral cortex membrane measured after 45 mins by liquid scintillation counting spectrometry.
A short description of data set [10]: Displacement of [3H]2-BFI from imidazoline I2 receptor in post-mortem human brain frontal cortex membrane one site model measured after 45 mins by liquid scintillation counting spectrometry.
The nature of data set [11]: Displacement of [3H]2-BFI from imidazoline I2 receptor low affinity site in post-mortem human brain frontal cortex membrane two site model measured after 45 mins by liquid scintillation counting spectrometry.
Data set [12] is described as follows: Displacement of [3H]2-BFI from imidazoline I2 receptor high affinity site in post-mortem human brain frontal cortex membrane two site model measured after 45 mins by liquid scintillation counting spectrometry.
The species entered for the next data set is Homo sapiens. Nature of the data set: Displacement of [3H]2-BFI from imidazoline I2 receptor in post-mortem human brain frontal cortex membrane assessed as occupancy at high affinity site measured after 45 mins by liquid scintillation counting spectrometry.

Calls of active or inactive are those of the source. No cut-off for these calls is given here.

Sequence of Cytochrome P450 3A4 (P08684 whole entry): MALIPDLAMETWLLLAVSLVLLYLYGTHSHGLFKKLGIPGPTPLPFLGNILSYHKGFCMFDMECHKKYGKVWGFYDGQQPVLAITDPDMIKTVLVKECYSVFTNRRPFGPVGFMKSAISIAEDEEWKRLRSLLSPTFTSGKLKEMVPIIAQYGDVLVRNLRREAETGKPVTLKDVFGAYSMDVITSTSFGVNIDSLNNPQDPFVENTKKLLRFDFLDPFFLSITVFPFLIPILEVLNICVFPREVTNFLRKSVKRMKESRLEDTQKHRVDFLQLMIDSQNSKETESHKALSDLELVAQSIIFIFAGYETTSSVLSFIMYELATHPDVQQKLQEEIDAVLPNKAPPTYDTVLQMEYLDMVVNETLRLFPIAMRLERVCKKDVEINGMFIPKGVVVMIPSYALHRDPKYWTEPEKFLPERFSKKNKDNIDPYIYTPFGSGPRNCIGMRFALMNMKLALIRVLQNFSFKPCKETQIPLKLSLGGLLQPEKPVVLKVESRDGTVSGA
Sequence of hERG (KCNH2) (Q12809 whole entry): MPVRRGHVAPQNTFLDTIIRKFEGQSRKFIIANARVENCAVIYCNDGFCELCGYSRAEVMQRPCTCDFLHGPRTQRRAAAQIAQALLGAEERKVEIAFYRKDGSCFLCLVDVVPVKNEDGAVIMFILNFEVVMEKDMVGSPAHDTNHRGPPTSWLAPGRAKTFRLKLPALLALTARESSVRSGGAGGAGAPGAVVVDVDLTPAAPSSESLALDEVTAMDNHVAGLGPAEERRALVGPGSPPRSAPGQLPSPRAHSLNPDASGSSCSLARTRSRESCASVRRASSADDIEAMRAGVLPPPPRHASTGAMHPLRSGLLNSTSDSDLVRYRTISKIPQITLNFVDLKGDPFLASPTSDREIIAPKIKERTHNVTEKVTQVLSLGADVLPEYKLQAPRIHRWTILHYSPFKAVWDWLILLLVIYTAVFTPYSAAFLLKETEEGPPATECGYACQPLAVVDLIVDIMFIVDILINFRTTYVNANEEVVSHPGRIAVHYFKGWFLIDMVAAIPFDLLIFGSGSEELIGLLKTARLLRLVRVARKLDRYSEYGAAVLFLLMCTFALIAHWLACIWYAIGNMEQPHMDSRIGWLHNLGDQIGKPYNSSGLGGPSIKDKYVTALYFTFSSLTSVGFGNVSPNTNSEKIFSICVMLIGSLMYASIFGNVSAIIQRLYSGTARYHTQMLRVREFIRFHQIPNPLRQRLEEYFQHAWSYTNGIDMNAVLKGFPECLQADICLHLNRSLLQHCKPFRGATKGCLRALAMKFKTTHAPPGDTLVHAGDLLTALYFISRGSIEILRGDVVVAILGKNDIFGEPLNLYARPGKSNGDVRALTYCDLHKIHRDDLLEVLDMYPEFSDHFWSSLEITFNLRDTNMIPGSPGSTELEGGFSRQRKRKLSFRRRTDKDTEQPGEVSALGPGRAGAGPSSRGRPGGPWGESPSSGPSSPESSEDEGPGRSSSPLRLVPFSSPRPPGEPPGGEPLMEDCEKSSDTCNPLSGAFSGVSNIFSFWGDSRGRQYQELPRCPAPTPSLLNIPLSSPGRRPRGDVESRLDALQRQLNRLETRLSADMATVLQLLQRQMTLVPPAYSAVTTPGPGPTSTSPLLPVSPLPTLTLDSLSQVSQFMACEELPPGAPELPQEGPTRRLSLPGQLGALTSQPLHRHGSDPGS
Sequence of Cytochrome P450 2C9 (P11712 whole entry): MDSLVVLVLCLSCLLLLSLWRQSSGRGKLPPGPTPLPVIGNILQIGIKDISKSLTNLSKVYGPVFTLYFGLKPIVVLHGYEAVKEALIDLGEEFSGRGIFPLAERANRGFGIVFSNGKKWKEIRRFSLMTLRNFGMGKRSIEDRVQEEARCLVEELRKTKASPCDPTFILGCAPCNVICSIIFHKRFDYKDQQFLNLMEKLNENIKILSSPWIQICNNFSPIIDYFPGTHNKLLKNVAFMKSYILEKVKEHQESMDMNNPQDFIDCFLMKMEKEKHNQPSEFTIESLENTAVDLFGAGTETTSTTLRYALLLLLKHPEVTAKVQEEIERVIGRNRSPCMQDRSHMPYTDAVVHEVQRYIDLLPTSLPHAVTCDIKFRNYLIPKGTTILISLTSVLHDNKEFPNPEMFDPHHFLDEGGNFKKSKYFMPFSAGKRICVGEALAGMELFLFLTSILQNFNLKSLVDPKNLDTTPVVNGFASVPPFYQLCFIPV

As to `Cl.c1ccc2oc(-c3ncc[nH]3)cc2c1`, the Activity result (in data set [1]; in the data set with LN-229; with CAPAN-1; in the data set on NCI-H460; in the data set with HL-60; in the data set with K562) was “Non-Toxic” each time. The Activity in the data set filed under Homo sapiens worked out at 34%. Besides, the solubility in data set [2] was 52.5 µM; in data set [3], “Soluble”. For the same molecule, in [4], the remaining at 1 h was 58%. The “inhibition (INH)” value on Cytochrome P450 1A2, at Cytochrome P450 2C9, on Cytochrome P450 2C19 and against Cytochrome P450 3A4 was “Not Active” throughout. Further, the free fraction (fraction unbound) was 0.071 in [5] and 0.16 in data set [6]. This molecule registered an inhibition at 10 µM against hERG (KCNH2) of 4%. In addition, the Tmax in data set [7] turned out to be 2 h. Moreover, the half-life in data set [8] was 402 min. For the same molecule, the outcome in the data set on Mus musculus was Active. The pKi in [9] amounted to 6; in data set [10], 6.67; in data set [11], 6.02; in data set [12] it was 8.17.
